The target in assay [1] is T1, Sodium-dependent dopamine transporter (Rattus norvegicus, UniProt P23977). The assay can be described thus: Inhibition of [3H]DA uptake by rat striatal dopamine transporter. In outline:
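Rat striatal crude synaptosomes were prepared from male Sprague–Dawley rats by 0.32 M sucrose homogenisation and centrifugation at 800g then 2000g. Each tube held 1.5 mg tissue, 0.5 nM [3H]dopamine and 10 μM pargyline in Krebs phosphate buffer, pH 7.4, with dextrose and ascorbate. Incubation was 3 min at 30 °C, followed by filtration and scintillation counting. Nonspecific uptake was defined with 1 μM mazindol. Three or four experiments were run in triplicate, and Ki was derived by Cheng–Prusoff.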

Assay [2] deals with T2, Norepinephrine transporter (Rattus norvegicus, UniProt Q9WTR4). The assay is described as follows: Inhibition of [3H]NE uptake by rat frontal cortex Norepinephrine transporter. The assay is classed as tissue-based. In outline:
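Rat frontal cortex synaptosomes were used at 10 mg/mL tissue with 5 nM final [3H]norepinephrine and 10 μM pargyline in Krebs phosphate buffer, pH 7.4. Incubation was 3 min at 30 °C, followed by filtration and scintillation counting. Nonspecific uptake was defined with 1 μM desipramine. Three or four experiments were run in triplicate, and Ki was derived by Cheng–Prusoff.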

For assay [3], the target named is T2, Norepinephrine transporter. The assay is described as follows: Binding affinity at the Norepinephrine transporter in rat frontal cortex by inhibition of 0.5 nM [3H]nisoxetine binding. The assay is classed as tissue-based.
Assay [4] addresses T1, Sodium-dependent dopamine transporter. The assay is described as follows: Binding affinity at the Dopamine transporter in rat striata by inhibition of 0.5 nM [3H]WIN-35428 binding.
Assay [5] deals with T3, Monoamine transporters; serotonin & dopamine (Rattus norvegicus) (UniProt P31652+P23977). The assay is described as follows: Ratio of IC50 value against 5-HT to that of DA transporters. The assay is classed as protein assay.
Assay [6] has as its target Monoamine transporters; Norepininephrine & dopamine (Rattus norvegicus) (UniProt P23977+Q9WTR4). The assay is described as follows: Ratio of IC50 value against NE to that of DA transporters. It counts as protein assay. In outline:
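Competition binding against 0.5 nM [3H]WIN 35,428 (DA transporter) or 0.5 nM [3H]nisoxetine (NE transporter). The IC50 is the mean ± standard error of three or four experiments, each run in triplicate. Selectivity ratios are NE/DA or 5-HT/DA quotients of the IC50 values.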

For assay [7], the target named is Sodium-dependent serotonin transporter (Rattus norvegicus, UniProt P31652). The assay can be described thus: Binding affinity at the Serotonin transporter in rat midbrain by inhibition of 0.5 nM [3H]-paroxetine binding. The assay is classed as tissue-based.
The target in assay [8] is T3, Monoamine transporters; serotonin & dopamine (Rattus norvegicus). The assay is described as follows: Ratio of IC50 value against Serotonin transporter to that of dopamine transporter. The assay is classed as protein assay.

Molecules are shown by their SMILES.

Sodium-dependent serotonin transporter, sequence (P31652 whole entry): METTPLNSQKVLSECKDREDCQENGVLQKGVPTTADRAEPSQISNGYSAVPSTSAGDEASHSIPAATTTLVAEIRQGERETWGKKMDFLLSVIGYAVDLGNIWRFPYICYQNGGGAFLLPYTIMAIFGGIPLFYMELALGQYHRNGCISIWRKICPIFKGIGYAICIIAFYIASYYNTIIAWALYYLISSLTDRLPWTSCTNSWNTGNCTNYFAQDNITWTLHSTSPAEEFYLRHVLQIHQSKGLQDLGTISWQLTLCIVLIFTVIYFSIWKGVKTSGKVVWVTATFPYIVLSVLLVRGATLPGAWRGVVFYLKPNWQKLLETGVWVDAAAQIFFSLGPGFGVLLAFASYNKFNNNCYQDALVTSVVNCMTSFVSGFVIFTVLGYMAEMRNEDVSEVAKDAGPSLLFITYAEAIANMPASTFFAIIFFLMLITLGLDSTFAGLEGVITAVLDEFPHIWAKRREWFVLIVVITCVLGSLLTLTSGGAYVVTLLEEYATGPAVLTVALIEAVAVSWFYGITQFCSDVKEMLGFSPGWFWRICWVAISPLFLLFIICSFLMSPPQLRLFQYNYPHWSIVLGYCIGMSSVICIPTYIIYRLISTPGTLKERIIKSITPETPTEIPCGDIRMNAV
T3 sequence (P23977 whole entry, looked up): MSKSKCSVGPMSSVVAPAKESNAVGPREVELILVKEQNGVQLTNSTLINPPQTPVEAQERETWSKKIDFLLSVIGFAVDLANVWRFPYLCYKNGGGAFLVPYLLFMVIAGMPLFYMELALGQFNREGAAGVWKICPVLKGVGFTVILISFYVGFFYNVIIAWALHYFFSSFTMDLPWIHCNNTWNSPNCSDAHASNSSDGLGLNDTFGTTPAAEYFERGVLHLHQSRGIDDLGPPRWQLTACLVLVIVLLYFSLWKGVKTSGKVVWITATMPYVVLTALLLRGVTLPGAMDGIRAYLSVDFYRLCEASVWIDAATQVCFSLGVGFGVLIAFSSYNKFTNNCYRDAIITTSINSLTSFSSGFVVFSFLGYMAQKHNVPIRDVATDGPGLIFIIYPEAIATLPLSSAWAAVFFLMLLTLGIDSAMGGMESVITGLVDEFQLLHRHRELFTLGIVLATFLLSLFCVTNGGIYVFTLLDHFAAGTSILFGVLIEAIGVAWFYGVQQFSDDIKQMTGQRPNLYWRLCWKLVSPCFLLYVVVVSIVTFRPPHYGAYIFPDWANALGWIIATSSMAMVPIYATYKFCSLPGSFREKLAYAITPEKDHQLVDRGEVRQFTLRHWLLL
T3 sequence (P31652 whole entry, looked up): as the sequence (P31652 whole entry) above
T1 sequence (P23977 whole entry): as the sequence (P23977 whole entry, looked up) above
T2 sequence (Q9WTR4 whole entry): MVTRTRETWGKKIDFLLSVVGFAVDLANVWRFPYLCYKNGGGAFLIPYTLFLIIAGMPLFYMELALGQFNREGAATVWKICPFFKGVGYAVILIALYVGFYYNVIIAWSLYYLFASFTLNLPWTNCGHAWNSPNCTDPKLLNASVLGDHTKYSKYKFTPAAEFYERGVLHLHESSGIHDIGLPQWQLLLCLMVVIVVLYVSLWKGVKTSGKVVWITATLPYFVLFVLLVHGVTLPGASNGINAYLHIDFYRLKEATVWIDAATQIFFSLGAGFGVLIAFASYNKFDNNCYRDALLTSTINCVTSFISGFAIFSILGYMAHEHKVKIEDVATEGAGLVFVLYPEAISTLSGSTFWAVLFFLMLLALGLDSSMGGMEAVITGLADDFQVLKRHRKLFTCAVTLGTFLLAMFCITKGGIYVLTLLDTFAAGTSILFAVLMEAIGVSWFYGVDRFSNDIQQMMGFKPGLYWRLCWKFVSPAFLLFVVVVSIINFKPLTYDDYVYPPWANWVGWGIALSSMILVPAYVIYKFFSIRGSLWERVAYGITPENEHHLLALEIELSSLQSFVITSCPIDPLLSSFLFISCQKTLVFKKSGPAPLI

As for `COC(=O)[C@@H]1C2CC[C@H](C[C@@H]1c1ccccc1)N2C`, the Ki was 49.8 nM in assay [1] and 37.2 nM in assay [2].

Turning to `CN1C2CCC1C(C(=O)OC1CC1)C(c1ccc(I)cc1)C2` (centres undefined), the IC50 in assay [3] was 102 nM; in assay [4], 0.61 nM. Moreover, the results for the Ratio in assay [5] and in assay [6] were 25 and 167, respectively.

In the case of `CNC(=O)C1C(OC(=O)c2ccccc2)CC2CCC1N2C` (centres undefined), the IC50 in assay [7] was 44800 nM; in assay [3], 4210 nM; in assay [4], 2420 nM. Further, the figures for the Ratio in assay [5] and in assay [6] were 18 and 1.7, respectively.

Consider `CON(C)C(=O)C1C(c2ccc(Cl)cc2)CC2CCC1N2C` (centres undefined), for which the IC50 in assay [7] was 724 nM; in assay [3], 549 nM; in assay [4], 0.85 nM. For the same compound, the Ratio in assay [8] was determined as 852; in assay [6] it was 646.

On to `COC(=O)C1C(c2ccc(Cl)c(C)c2)CC2CCC1N2C` (centres undefined), for which the IC50 in assay [7] came to 10.5 nM; in assay [3], 36.2 nM; in assay [4], 0.81 nM. Also, the Ratio in assay [8] amounted to 13; in assay [6] it was 45.

Turning to `CN1C2CCC1C(C(N)=O)C(OC(=O)c1ccccc1)C2` (centres undefined), the IC50 amounted to 13700 nM in assay [7], 3980 nM in assay [3] and 753 nM in assay [4]. In addition, the values for the Ratio in assay [5] and in assay [6] were 18 and 5.3, respectively.

Take `CN1C2CCC1C(C(N)=O)C(c1ccc(Cl)cc1)C2` (centres undefined): the IC50 in assay [7] worked out at 1620 nM; in assay [3], 4270 nM; in assay [4], 11.5 nM. Also, the figures for the Ratio in assay [5] and in assay [6] were 141 and 371, respectively.

As for `Cc1ccc(C2CC3CCC(C2C(=O)OC2CCCC2)N3C)cc1` (centres undefined), the IC50 is 485 nM in assay [7], 2630 nM in assay [3] and 17.8 nM in assay [4]. Also, the Ratio in assay [8] came out at 27; in assay [6], 148.

Regarding `COC(=O)C1C(c2ccc(C)cc2)CC2CCC1N2C` (centres undefined), the figures for the IC50 in assay [3] and in assay [4] were 60 nM and 1.71 nM, respectively. For the same compound, the figures for the Ki in assay [1] and in assay [2] were 7.02 nM and 8.42 nM, respectively.

`Cc1ccc(C2CC3CCC(C2C(=O)Oc2ccc(Cl)cc2)N3C)cc1` (centres undefined): the IC50 turned out to be 42800 nM in assay [7], 9520 nM in assay [3] and 117 nM in assay [4]. The Ratio in assay [8] was 366; in assay [6], 81.

Consider `CN1C2CCC1C(C(=O)OC/C=C/c1ccccc1)C(OC(=O)c1ccccc1)C2` (centres undefined), for which the IC50 in assay [7] is 368 nM; in assay [3], 68900 nM; in assay [4], 371 nM. The Ratio in assay [5] was 1; in assay [6], 186.

With `CON(C)C(=O)C1C(c2ccc(C)cc2)CC2CCC1N2C` (centres undefined), the IC50 stood at 3400 nM in assay [7], 442 nM in assay [3] and 2.55 nM in assay [4]. Further, the figures for the Ratio in assay [8] and in assay [6] were 1330 and 173, respectively.

Take `Cc1ccc(C2CC3CCC(C2C(=O)Oc2ccccc2C)N3C)cc1` (centres undefined): the values for the IC50 in assay [7], in assay [3] and in assay [4] were 11000 nM, 25700 nM and 23.2 nM, respectively. For the same compound, the figures for the Ratio in assay [8] and in assay [6] were 476 and 1110, respectively.

As for `CN1C2CCC1C(C(=O)NCO)C(c1ccc(Cl)cc1)C2` (centres undefined), the IC50 was found to be 144 nM in assay [3] and 2.05 nM in assay [4]. The Ratio came to 48 in assay [5] and 47 in assay [6].

In the case of `CN1C2CCC1C(C(=O)OCCCc1ccccc1)C(OC(=O)c1ccccc1)C2` (centres undefined), the values for the IC50 in assay [7], in assay [3] and in assay [4] were 374 nM, 4890 nM and 147 nM, respectively. The Ratio in assay [8] amounted to 2.5; in assay [6] it was 33.

Consider `CN(C(=O)C1C(c2ccc(Cl)cc2)CC2CCC1N2C)c1ccccc1` (centres undefined), for which the figures for the IC50 in assay [7], in assay [3] and in assay [4] were 23600 nM, 2200 nM and 45.5 nM, respectively. The Ratio came to 519 in assay [8] and 48 in assay [6].

As to `CN1C2CCC1C(C(=O)Oc1ccccc1)C(c1ccccc1)C2` (centres undefined), the IC50 in assay [7] is 106000 nM; in assay [3] it was 19300 nM; in assay [4] it was 76.7 nM. Also, the values for the Ratio in assay [8] and in assay [6] were 1380 and 251, respectively.
